# Experimental data from different studies.
# Lines come from different studies, so protocols differ.
# Target: Serine/threonine-protein kinase 38 (STK38, Homo sapiens, UniProt Q15208)
Structure (SMILES),effect on,method,concentration,remaining binding [%]
Nc1ncc2c(n1)-c1c([nH]c3ccc(C#CC4CC4)cc13)CCCC2,binding,competition with immobilised ligand,1 µM,87
COc1ccc2cc(OCC3(C(=O)O)CN(C(=O)c4ccc(F)cc4)C3)ccc2c1,cell-free assay,competition with immobilised ligand,1 µM,98
CNC(=O)[C@@H]1CC[C@@H](n2c(-c3ccc4cnccc4c3)nc3ccc(C(=O)NCc4cccc(C(N)=O)c4)cc32)C1,binding,competition with immobilised ligand,1 µM,62
C[C@@H](c1ccc(-n2cnc3c(N)ncnc32)cc1)N1CCc2nn(C)c(Cc3ccccc3)c2C1=O,binding,competition with immobilised ligand,0.1 µM,71
O=C(NCc1ncc(C(F)(F)F)cc1Cl)c1ccc2c(c1)C1(CCS(=O)(=O)CC1)[C@H](C1CC1)N2S(=O)(=O)c1ccc(F)cc1,cell-free assay,competition with immobilised ligand,1 µM,92
CN(C)c1nccc(-c2cnc3ncccn23)n1,binding,,1 µM,79
O=C(Nc1c[nH]nc1C(=O)NC1CCNCC1)c1cc(F)cc(F)c1,binding,competition with immobilised ligand,1 µM,97
O=C(NCCCN1CCOCC1)c1ccc(Nc2ncc(Cl)c(-c3ccc(Cl)s3)n2)cc1,binding,competition with immobilised ligand,1 µM,76
CCOCCn1cc(C(=O)Nc2ccc(-n3nc(-c4cccnc4)cc3C(F)(F)F)cn2)ccc1=O,cell-free assay,competition with immobilised ligand,1 µM,91
O=C(NCCCN1CCOCC1)c1ccc(Nc2nccc(-c3cc4ccccc4s3)n2)cc1,binding,competition with immobilised ligand,1 µM,66
N[C@H]1CCN(c2nccc(-c3cnn4ncccc34)n2)C1,binding,,1 µM,100
COc1ncc2cc3ccccc3nc2c1C#N,cell-free assay,competition with immobilised ligand,5 µM,94
CN(C)c1nccc(-c2cnn3ncccc23)n1,binding,,1 µM,74
Cc1c[nH]c2nccc(Oc3c(F)cc(Nc4cc(Cl)nc(N)n4)cc3F)c12,cell-free assay,competition with immobilised ligand,0.1 µM,89
COc1cnc(Nc2cccc(S(N)(=O)=O)c2)nc1N1CCN(c2ccccc2)C(=O)C1,binding,competition with immobilised ligand,1 µM,84
C[C@H]1CCN(c2nccc(-c3cnn4ncccc34)n2)C1,binding,,1 µM,93
Cc1cc(-n2nc(Cc3cc(F)cc(C(F)(F)F)c3)nc2C)ccc1C(N)=O,cell-free assay,competition with immobilised ligand,1 µM,83
CN(c1nccc(-c2cnn3ncccc23)n1)C1CC1,binding,,1 µM,100
Cn1nc(C(F)(F)F)cc1-c1cnc(N2CCc3cc(S(=O)(=O)Nc4c(F)cc(Cl)cc4F)cc(N4CCCC4=O)c32)nc1,cell-free assay,competition with immobilised ligand,1 µM,97
CN(CCCC(F)(F)F)c1nccc(-c2cnn3ncccc23)n1,binding,,1 µM,100
Cc1cnc(Nc2ccc(C(=O)N3CCC(N4CCCC4)CC3)cc2)nc1-c1cc2ccccc2s1,binding,competition with immobilised ligand,1 µM,79
